Six compounds from ChEMBL document CHEMBL1130249, “Cyclic enkephalin analogues with exceptional potency and selectivity for delta-opioid receptors” (J Med Chem, 1997) can be followed below.

Each structure is given as a SMILES string. Peptide text beside a SMILES is read from it.

Common to all, as to format: tissue-based
Test [1] deals with Mu-type opioid receptor. The test is described as follows: Inhibitory potency against Opioid receptor mu 1 was determined in electrically induced strips of guinea pig ileum (GPI). The essentials: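 Ileum longitudinal muscle–myenteric plexus strips from male Hartley guinea pigs (250–500 g), in oxygenated Krebs at 37 °C under 1 g tension. Transmural stimulation at 0.1 Hz, 0.4-ms pulses, supramaximal voltage. IC50 from Hill fit of mean data from at least four tissues.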

The target in test [2] is Mu-type opioid receptor (Rattus norvegicus, UniProt P33535). The test is described as follows: Inhibition of binding of radioligand [3H]CTOP to Opioid receptor mu 1 in rat brain. The essentials:
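Rat whole brain (less cerebellum) membranes, preincubated 30 min at 25 °C to strip endogenous peptides. Displacement of 0.5 nM [3H]CTOP in 50 mM Tris-HCl pH 7.4 containing BSA, bestatin, bacitracin, captopril and toluenesulfonyl fluoride; 10 concentrations over an 800-fold range; 3 h at 25 °C; filtration.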

Test [3] has as its target Delta-type opioid receptor (Rattus norvegicus, UniProt P33533). The test is described as follows: Inhibition of binding of radioligand [3H][p-Cl-phe]-DPDPE to Opioid receptor delta 1 in rat brain.
In test [4] the target is Delta-type opioid receptor (Mus musculus, UniProt P32300). Put plainly: Inhibitory potency against Opioid receptor delta 1 was determined in electrically induced smooth muscle contractions of mouse vas deferens (MVD). The essentials:
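Vas deferens from male ICR mice (25–40 g), in Mg-free oxygenated Krebs at 37 °C under 0.5 g tension. Transmural stimulation at 0.1 Hz, 2.0-ms pulses, supramaximal voltage. […] IC50 from Hill fit of mean data from at least four tissues.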

Mu-type opioid receptor (Rattus norvegicus, UniProt P33535), sequence (P33535 whole entry): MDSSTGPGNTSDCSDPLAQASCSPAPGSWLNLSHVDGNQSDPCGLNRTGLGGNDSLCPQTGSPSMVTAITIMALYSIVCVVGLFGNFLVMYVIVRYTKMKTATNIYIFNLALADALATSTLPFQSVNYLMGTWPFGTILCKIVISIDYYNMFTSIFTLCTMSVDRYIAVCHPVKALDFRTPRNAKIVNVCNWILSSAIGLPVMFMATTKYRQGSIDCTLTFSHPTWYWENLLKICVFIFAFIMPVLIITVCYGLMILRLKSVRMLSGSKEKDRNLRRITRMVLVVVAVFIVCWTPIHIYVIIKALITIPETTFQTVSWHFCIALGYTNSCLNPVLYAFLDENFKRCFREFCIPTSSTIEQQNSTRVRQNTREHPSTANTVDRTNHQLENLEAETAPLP
Delta-type opioid receptor (Mus musculus, UniProt P32300), sequence (P32300 whole entry): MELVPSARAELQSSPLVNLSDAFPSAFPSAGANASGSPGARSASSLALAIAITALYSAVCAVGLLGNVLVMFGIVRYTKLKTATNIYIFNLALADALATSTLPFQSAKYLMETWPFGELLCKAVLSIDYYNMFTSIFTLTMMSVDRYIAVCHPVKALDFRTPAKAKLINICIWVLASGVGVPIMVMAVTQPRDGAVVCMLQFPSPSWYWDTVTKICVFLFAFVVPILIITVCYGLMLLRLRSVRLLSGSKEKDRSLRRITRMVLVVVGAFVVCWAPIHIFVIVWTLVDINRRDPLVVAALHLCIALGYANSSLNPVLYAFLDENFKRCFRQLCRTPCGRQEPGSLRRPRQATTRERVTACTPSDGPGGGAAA
Delta-type opioid receptor (Rattus norvegicus, UniProt P33533), sequence (P33533 whole entry): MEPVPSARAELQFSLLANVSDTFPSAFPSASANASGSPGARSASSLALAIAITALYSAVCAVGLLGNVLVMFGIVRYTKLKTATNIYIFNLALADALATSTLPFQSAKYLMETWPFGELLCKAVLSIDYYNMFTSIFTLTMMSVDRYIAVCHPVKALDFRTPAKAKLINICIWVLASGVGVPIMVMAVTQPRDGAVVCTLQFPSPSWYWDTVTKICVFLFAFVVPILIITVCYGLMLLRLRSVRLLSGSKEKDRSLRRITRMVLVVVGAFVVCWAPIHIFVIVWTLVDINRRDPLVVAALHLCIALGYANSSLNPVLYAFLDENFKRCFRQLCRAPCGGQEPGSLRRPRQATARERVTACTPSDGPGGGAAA

On to `CC1(C)SSC(C)(C)[C@@H](NC(=O)[C@@H](N)Cc2ccc(O)cc2)C(=O)NCC(=O)N[C@@H](Cc2ccc(F)cc2)C(=O)N[C@@H]1C(=O)N[C@@H](Cc1ccccc1)C(=O)O`, for which the IC50 against Mu-type opioid receptor [1] came out at 740 nM; on Mu-type opioid receptor [2], 1650 nM; in test [3], 0.43 nM; in test [4], 0.016 nM.
`CC1(C)SSC(C)(C)[C@@H](NC(=O)[C@@H](N)Cc2ccc(O)cc2)C(=O)NCC(=O)N[C@@H](Cc2ccccc2)C(=O)N[C@@H]1C(=O)N[C@@H](Cc1ccccc1)C(=O)O`: the IC50 against Mu-type opioid receptor [1] was 5800 nM; at Mu-type opioid receptor [2], 11400 nM; in test [3] it was 4 nM; in test [4], 1.89 nM.
The matching figures for `CC1(C)SSC(C)(C)[C@@H](NC(=O)[C@@H](N)Cc2ccc(O)cc2)C(=O)NCC(=O)N[C@@H](Cc2ccc(Br)cc2)C(=O)N[C@@H]1C(=O)N[C@@H](Cc1ccccc1)C(=O)O`: 3400 nM, 4200 nM, 0.2 nM and 0.18 nM.
Consider `CC1(C)SSC(C)(C)[C@@H](NC(=O)[C@@H](N)Cc2ccc(O)cc2)C(=O)NCC(=O)N[C@@H](Cc2ccc(Cl)cc2)C(=O)N[C@@H]1C(=O)N[C@@H](Cc1ccccc1)C(=O)O`, for which the IC50 at Mu-type opioid receptor [1] amounted to 420 nM; on Mu-type opioid receptor [2], 1700 nM; in test [3] it was 0.4 nM; in test [4], 0.17 nM.
For `CC1(C)SSC(C)(C)[C@@H](NC(=O)[C@@H](N)Cc2ccc(O)cc2)C(=O)NCC(=O)N[C@@H](Cc2ccc(I)cc2)C(=O)N[C@@H]1C(=O)N[C@@H](Cc1ccccc1)C(=O)O`, the concentration for half-maximal inhibition (IC50) against Mu-type opioid receptor [1] was determined as 8700 nM; on Mu-type opioid receptor [2], 7300 nM; in test [3] it was 0.47 nM; in test [4] it was 0.8 nM.
`CC1(C)SSC[C@@H](C(=O)N[C@@H](Cc2ccccc2)C(=O)O)NC(=O)[C@H](Cc2ccccc2)NC(=O)CNC(=O)[C@@H]1NC(=O)[C@@H](N)Cc1ccc(O)cc1` (HELM PEPTIDE1{Y.[CC(C)(S[*:3])[C@@H](N[*:1])C(=O)[*:2]].G.F.C.F}$PEPTIDE1,PEPTIDE1,2:R3-5:R3$$$V2.0) registered an IC50 at Mu-type opioid receptor [1] of 83 nM.
